Hits are enriched below; roughly 2.1% of the tested compounds scored in any of these assays.
UCH37 DUB inh: inhibitors of human deubiquitinating enzyme UCH37; inhibition, % (no concentration beside the values); Q9Y5K5; actives 0.33% (n = 330,000); AID 588478; purified proteasome/UCH37, Ub-AMC cleavage fluorescence;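 active means mean inhibition over replicate wells above about 20%, limit read from the data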;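 further: 0% = compound-free wells with enzyme and 100% = wells lacking proteasome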
Target sequence (Q9Y5K5 whole entry, looked up): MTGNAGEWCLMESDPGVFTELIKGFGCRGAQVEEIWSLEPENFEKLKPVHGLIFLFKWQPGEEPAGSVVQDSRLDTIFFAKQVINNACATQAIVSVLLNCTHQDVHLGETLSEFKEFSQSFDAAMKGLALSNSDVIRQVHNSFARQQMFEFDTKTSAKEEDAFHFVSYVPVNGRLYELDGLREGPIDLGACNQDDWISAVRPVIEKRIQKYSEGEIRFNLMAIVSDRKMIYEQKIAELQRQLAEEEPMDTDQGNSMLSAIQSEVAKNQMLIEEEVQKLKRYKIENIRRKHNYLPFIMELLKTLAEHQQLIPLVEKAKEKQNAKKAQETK
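assay system = human UCH37 enzyme supplied as purified proteasome complex | amount = proteasome at 0.15 nM in the dispensed enzyme solution | schedule = 30 min compound-proteasome preincubation then 25 min substrate reaction, room temperature | measured by = fluorescence, ex 355 nm, em 460 nm | benchmarks = no-proteasome wells (full inhibition) and compound-free wells (no inhibition)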
Mot1-301 SUMO: SUMOylation pathway inhibition by Mot1-301 growth rescue. S. cerevisiae Mot1-301 growth rescue, ATP luminescence, 38.5C; percent above DMSO median, 100 means doubled. growth rescue, % at 18.8 µM. actives 1% (n = 320,000);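 active means every valid replicate shows activation above 250% relative to neutral control wells; inactive means the rest, any valid replicate at or below 250%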;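 further: OY570 slx delta 5 strain wells were the positive control but not used for scaling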
ARNT TACC3 PPI: disruptors of human ARNT/TACC3 interaction. actives 0.66% (n = 390,000). Q9Y6A5. AlphaScreen His-ARNT PAS-B/GST-TACC3 binding, luminescence; TACC3 fragment carries E629A point mutation. AID 623870. inhibition, % at 9.99 µM;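 active means mean inhibition of replicates at least 50% and at least half of replicates each reaching 50%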;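 further: 0% = complete ARNT plus TACC3 wells and 100% = ARNT alone without TACC3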
cardiac RTF act: cardiac RTF calcium sensitization; activation, % at 7.2 µM; IANBD-labeled TnC RTF fluorescence at EC20 calcium; 0% EC20 calcium, 100% full calcium; P19429+P45379; actives 0.24% (n = 340,000); AID 493008;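 active means activation above the mean over all tested compounds plus 3 SD, cut at about 30% in these data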;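 further: rise in fluorescence read as greater calcium sensitivity of cardiac thin filaments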
RTF Ca sens inh: cardiac RTF calcium desensitization; P19429+P45379; IANBD-labeled cardiac RTF, Ca2+ fluorescence; inhibition, % at 7.15 µM; actives 0.12% (n = 340,000);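 active means inhibition above the mean inhibition of all tested compounds plus 3 SD, cut at about 17% in these data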;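 further: assay run at fixed EC70 calcium of 1.6 mM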
Efflux pump mplx: blocks antifungal efflux pumps in multiplex yeast assay; S. cerevisiae Candida pump triplex, Nile Red efflux; inhibition, % at 10 µM; actives 0.44% (n = 330,000); AID 485275;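 active means plate passing quality check with inhibition over a set limit, or well fluorescence over plate mean plus 4 SD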;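 further: Nile Red retained in pooled yeast measured as flow cytometry median fluorescence; 0% = buffer negative control and 100% = Enniatin B positive control; higher means more Nile Red kept so more efflux inhibition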
Mot1 SUMO dose: yeast SUMO pathway inhibition in dose response. AID 493004. shares compounds with Mot1-301 SUMO. growth activity, percent, % at 42 µM. S. cerevisiae Mot1-301 galactose growth, ATP luminescence, 24 h; -100 = growth of slx-deleted rescue strain. 2,300 tested, under 10 active;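 active means Signal drops as the depositor expects, and the fitted half-maximal dose is no more than ten times the top valid tested dose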;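 further: more negative values mean stronger growth rescue toward the control strain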
An asterisk follows results filed as active; · = no result given; + = active, no number; ! = a repeat was not active; [ ] = dose if it differs, or a comment.

SMILES	UCH37 DUB inh	Mot1-301 SUMO	ARNT TACC3 PPI	cardiac RTF act	RTF Ca sens inh	Efflux pump mplx	Mot1 SUMO dose
Cc1nnc(SCC(=O)NCc2ccccc2Cl)[nH]c1=O	2	+	·	-8	-3	0	1
CCCCC1=CC2=CC(=O)C(C)(OC(=O)CC)C(=O)C2=CN1CCc1ccc(Br)cc1 (centres undefined)	·	526*	4	0	0	0	0
O=S(=O)(NCc1cccc(C(F)(F)F)c1)NCc1ccccc1F	5	+	·	-5	-7	0	1
COc1ccc2c(c1)[C@H]1[C@H](CO2)[C@H](c2ccccc2)[C@]2(C)C(=O)Nc3ccc(F)cc3C(=O)N12	·	904*	·	4	-6	0	-1
O=C(c1cc(Cl)c(=O)n(Cc2ccc(Cl)cc2)c1)N1CCOCC1	1	658*	-3	-2	-3	0	0
C=CCn1c(-c2ccc(OC)cc2)nc2ccccc21	-1	396*	-5	-3	5	0	0
Cc1cc(C)nc(N=C(N)N2CCCCC2)n1	6	·	·	·	·	·	·
ON=C1CCCC/C1=C\c1ccccc1	6	·	·	·	·	·	·
Nc1nnc(COc2ccc(Br)cc2Br)s1	5	+	4	-5	0	0	1
COc1cc(C(=O)NCCOc2cc(C)cc(C)c2)cc(OC)c1OC	3	631*	-6	3	-9	0	0
Cc1cc(Nc2nc3c(c(=O)n(C)c(=O)n3C)n2C)n(-c2ccc(Cl)cc2)n1	-38	+	3	-2	-6	0	0
O=C(CS(=O)c1ccc(C(F)(F)F)cc1[N+](=O)[O-])Oc1ccc(Cl)cc1 (centres undefined)	2	380*	-5	-4	1	0	0
O=c1[nH]cnc2ccc([N+](=O)[O-])cc12	4	397*	2	7	-2	0	0
COc1ccccc1CNC(=O)C1CCC(CNS(=O)(=O)c2ccc(C)cc2)CC1 (centres undefined)	-1	625*	8	4	0	0	0
Cc1cc2c(OCC(O)CNC(C)(C)C)cccc2[nH]1 (centres undefined)	6	0	-1	-3	1	0	·
CC(=O)Oc1ccccc1/C=C/c1ccc2ccccc2[n+]1C	9	12	2	-1	4	0	·
CN(C)c1nc(NCc2ccccc2)nc(NN=Cc2ccccc2F)n1	2	·	·	·	·	·	·
COCCN(C(=O)C1=COCCO1)c1c(N)n(Cc2ccccc2)c(=O)[nH]c1=O	2	-7	-1	2	1	0	·
O=C(NN=C/C=C/c1ccccc1)c1cc(C2CC2)[nH]n1	7	·	·	·	·	·	·
Cc1cccc(Nc2nc(OCC#N)nc(N(C)C)n2)c1	4	-8	-4	12	-3	0	·
CCN=C1S/C(=C/c2ccc(-c3ccc(F)cc3)o2)C(=O)N1CC	-41	956*	-5	2	-4	0	-1
COc1cc(C=c2sc(=C(C#N)C(=O)N3CCCC3)n(-c3ccccc3)c2=O)ccc1O	4	·	·	·	·	·	·
O=[N+]([O-])c1c(NCCCO)cc(Sc2nc3ccccc3s2)c2nonc12	12	782*	4	-4	-8	1	-2
COc1ccc(NC(=O)Nc2ccccc2C(=O)N2CCCC2)cc1	0	739*	-2	2	-17	0	0
CCC(=NNC(=O)C1CCCC1)c1cccc(Br)c1	1	·	·	·	·	·	·
SMILES	UCH37 DUB inh	Mot1-301 SUMO	ARNT TACC3 PPI	cardiac RTF act	RTF Ca sens inh	Efflux pump mplx	Mot1 SUMO dose
Cc1nc(C)n(CC(=O)N2CCCC(C(=O)c3cccc4ccccc34)C2)n1 (centres undefined)	2	365*	-10	-1	-11	0	-1
COc1ccccc1CNC(=O)C(C)Sc1ccc(C)cc1 (centres undefined)	3	416*	-5	5	-7	0	0
CCOc1cc(C=NNC(=O)c2ccc(CN3CCOCC3)cc2)ccc1OCc1ccccc1	0	·	·	·	·	·	·
COC(=O)[C@@H](NC(=O)c1ccc(OC2CCN(Cc3ccccn3)CC2)cc1)C(C)C	1	15	·	3	-10	0	·
CCN(C(=O)COC(=O)c1cccc(C)c1[N+](=O)[O-])c1c(N)n(Cc2ccccc2)c(=O)[nH]c1=O	1	·	·	0	3	·	·
O=C(NN=Cc1ccco1)c1ccc(Br)o1	8	·	·	·	·	·	·
Cc1nnc(NC(=O)c2ccc(-c3cccc(C(F)(F)F)c3)o2)s1	-21	+	·	0	-23	0	0
Cn1c(NCc2ccco2)nc2c1c(=O)n(Cc1ccc(Br)cc1)c(=O)n2C	3	-7	-6	2	-3	0	·
Cc1ccc(O)c(C=NNC(=O)Cc2ccc(Cl)cc2)c1	0	·	·	·	·	·	·
O=C(OCc1nc2ccsc2c(=O)[nH]1)c1ccco1	1	651*	9	0	-1	0	0
COCC(=O)NN=Cc1ccc(Sc2nc3ccccc3s2)o1	6	·	·	·	·	·	·
O=C(NN=C1CCCc2oc(C(=O)O)cc21)c1ccccc1	12	·	·	·	·	·	·
C/C(C=NNC(=O)c1n[nH]c2c1CCC2)=C\c1ccccc1	4	·	·	·	·	·	·
Fc1cccc(Cl)c1CSc1nnc(CN2CCOCC2)n1-c1ccccc1	·	551*	2	-1	-4	0	0
CN1/C(=C\C=O)C(C)(C)c2ccccc21	14	-4	-3	-3	-20	0	·
O=C(Cc1ccc(F)cc1)OCN1C(=O)c2ccccc2C1=O	2	-23	-2	0	-3	0	·
Cc1nn(C)cc1S(=O)(=O)Nc1ncccn1	2	598*	0	-4	-2	0	0
C=CCNC(=O)NC(=O)COC(=O)CCCSc1nc2ccccc2[nH]1	2	612*	-5	-1	-4	0	0
CC(C)N(Cc1cc2ccccc2[nH]c1=O)C(=O)c1cccnc1	-4	8	-2	-6	-6	0	·
O=C(CSc1ccc([N+](=O)[O-])cc1)Nc1ccccc1N1CCOCC1	8	3	·	-1	4	0	·
COc1ccc(-n2nc(C(=O)NCC(=O)N3CCCC3)c3ccccc3c2=O)c(OC)c1	2	+	10	-4	5	0	1
Cc1ccc(/C(N)=N/OC(=O)/C=C/c2ccccc2)cc1	5	840*	1	2	4	0	0
CC(C)C1OC2(C)OC(=N)C1(C#N)C(C#N)(C#N)C2c1ccccc1 (centres undefined)	-441	414*	-10	10	-28	-1	1
COc1ccccc1/C=C/C=Nn1c(C)nnc1C	-23	·	·	·	·	·	·
